From PubChem BioAssay
PfM18AAP inh: blocks P. falciparum M18 aspartyl aminopeptidase; recombinant PfM18AAP, H-Glu-NHMec fluorogenic cleavage; AID 1822; inhibition, % at 7.35 µM; hit rate 1.2% among 290,000;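 active means inhibition above the campaign mean inhibition over all tested compounds plus 3 SD, cut at about 28% in these data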
Neddylation inh: cullin neddylation inhibition; P61081+Q13564; TR-FRET cullin neddylation, biochemical; inhibition, % at 25 µM; hit rate 0.58% among 360,000; AID 651699; in the data active means inhibition above about 36%
Target sequence (P61081 whole entry, looked up): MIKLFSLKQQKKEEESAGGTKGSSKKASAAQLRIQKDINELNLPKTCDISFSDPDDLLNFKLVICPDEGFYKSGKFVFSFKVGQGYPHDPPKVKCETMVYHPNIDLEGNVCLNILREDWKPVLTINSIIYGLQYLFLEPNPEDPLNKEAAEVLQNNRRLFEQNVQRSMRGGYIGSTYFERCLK
Target sequence (Q13564 whole entry, looked up): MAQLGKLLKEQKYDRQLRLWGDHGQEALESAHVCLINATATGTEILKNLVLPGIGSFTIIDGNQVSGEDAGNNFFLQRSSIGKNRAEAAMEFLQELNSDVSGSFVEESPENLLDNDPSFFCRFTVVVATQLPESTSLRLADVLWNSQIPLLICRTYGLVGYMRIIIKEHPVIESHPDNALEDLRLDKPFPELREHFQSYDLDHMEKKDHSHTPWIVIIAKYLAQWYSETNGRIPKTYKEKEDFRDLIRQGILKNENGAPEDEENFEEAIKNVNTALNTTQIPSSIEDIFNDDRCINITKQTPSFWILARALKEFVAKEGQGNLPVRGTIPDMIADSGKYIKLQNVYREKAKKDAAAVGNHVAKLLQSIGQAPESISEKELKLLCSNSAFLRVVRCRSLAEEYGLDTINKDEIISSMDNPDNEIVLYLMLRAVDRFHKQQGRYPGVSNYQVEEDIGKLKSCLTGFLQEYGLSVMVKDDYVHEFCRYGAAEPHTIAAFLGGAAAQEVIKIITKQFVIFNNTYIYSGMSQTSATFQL
HKDC1 inhibitor: inhibitors of human hexokinase HKDC1. recombinant HKDC1, G6PDH/diaphorase resazurin coupled fluorescence. inhibition, % at 20 µM. hit rate 0.16% among 340,000. AID 493160;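 active means inhibition above about 35% when tested at 20 µM, limit read from the data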
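Assay system: in-house recombinant HK5 (HKDC1) enzyme. Input: HKDC1 at 5 µg/mL. Medium: Tris pH 8.0 buffer with MgCl2, Tween-20, BSA, BME. Dosing: single 20 µM dose. Schedule: 90 min reaction incubation at room temperature, dark. Signal: resazurin-to-resorufin fluorescence via G6PDH and diaphorase coupling, 525/613 nm. Controls: DMSO-enzyme wells negative, buffer-substituted wells positive.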
PfG6PD inh: PfG6PD (Plasmodium falciparum) enzyme inhibition; AID 504690; hit rate 0.78% among 350,000; inhibition, % at 20 µM; PfGluPho enzyme, NADPH resazurin-diaphorase fluorescence;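 active means inhibition reaching at least a set limit at 20 µM in the primary screen, cut at about 59% in these data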
PfGluPho conf: confirmation of Plasmodium falciparum G6PD inhibitors | shares compounds with PfG6PD inh | recombinant PfGluPho, NADPH-diaphorase-resazurin fluorescence | inhibition, % at 20 µM | hit rate 34% among 2,400 | AID 504753;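 active means inhibition of at least 50% at 20 µM in any single replicate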
Diaph ctr 10uM: inhibits diaphorase or oxidizes, flagging false PfG6PD hits; shares compounds with PfG6PD inh; diaphorase-coupled resazurin reduction, fluorescence, NADPH 10 uM; inhibition, % at 20 µM; hit rate 39% among 820; AID 504862;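 active means average inhibition reaching 50% or more with the compound at 20 µM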;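 further: resorufin red fluorescence formed as diaphorase reduces resazurin using NADPH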
Diaph ctr 30uM: counter-screen for P. falciparum G6PD inhibitors: diaphorase inhibitors, oxidizers. shares compounds with PfG6PD inh. Diaphorase/resazurin coupled assay, resorufin fluorescence, 30 uM NADPH. hit rate 29% among 820. inhibition, % at 20 µM;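 active means inhibition averaging 50% or more, tested at 20 µM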
Hits are given with their value; – = inactive; · = not tested or not shown. In the library only some 2.2% were active in any assay of this set; here they are far more common.

SMILES	PfM18AAP inh	Neddylation inh	HKDC1 inhibitor	PfG6PD inh	PfGluPho conf	others
Cc1cccc2cc3c(NC(=O)C(C)(C)C)nn(CC(C)C)c3nc12	–	·	–	–	·
CC1(OC(=O)C2CCCC2)C(=O)C=C2C=C(c3ccsc3)N(CCCCO)C=C2C1=O (stereo not given)	·	–	–	66	–
O=C(c1cccs1)c1ccccc1Cc1cccs1	·	–	–	–	·
CN(CC(=O)Nc1ccc(F)cc1)C(=O)CNC(=O)C1CCCCC1	·	–	–	–	·
O=C1c2cccc(NCCNCCO)c2C(=O)c2cccc(NCCNCCO)c21	·	–	–	–	·
CC(C)(NC(=O)c1ccccc1)c1nc2ccccc2s1	·	–	–	60	–
CCCCn1c(SCC(=O)c2ccc3c(c2)NC(=O)CO3)nc2cc(S(N)(=O)=O)ccc21	–	–	–	60.6	–
Cc1ccc(NC2=Nc3ccccc3N3C2=Nc2c(c(C)nn2-c2ccccc2)C3c2ccc(O)c(O)c2)cc1 (stereo not given)	–	·	–	–	·
O=C(O)c1ccc(NC(=O)c2cccc(C(=O)Nc3ccc(C(=O)O)cc3)n2)cc1	–	–	–	–	·
COc1cc(C(=O)Nc2scc(-c3ccccc3)c2C(=O)O)cc(OC)c1OC	–	·	–	69	–
COc1cc(C(=O)Nc2scc(-c3ccc(C)cc3)c2C(=O)O)cc(OC)c1OC	–	·	–	76	–
Cc1cccn2c(=O)c3cc(C(=O)NC4CCCC4)c(=N)n(C4CCCC4)c3nc12	–	–	–	82	–
CC1Sc2ccc(C(=O)NCc3ccccn3)cc2NC1=O (stereo not given)	·	–	–	60	–
O=C(c1ccc2c(c1)N(Cc1ccccc1)C(=O)c1ccccc1S2)N1CCCC1	–	–	–	102	72	Diaph ctr 10uM=62;Diaph ctr 30uM=63
CCOC(=O)/C(=C\c1cccc(O)c1)c1nc2sc(C)c(C)c2c(=O)[nH]1	29	–	–	69	–
O=C(Nc1nnc(S(=O)(=O)N2CCCCCC2)s1)c1ccccc1Br	–	–	–	–	·
Cn1c(=O)c(Cc2ccccc2)c(O)c2ccccc21	–	–	–	–	·
COc1cc(NCc2ccccc2)c2ncn(C(C)C)c2c1	·	–	–	61.1	55.7	Diaph ctr 10uM=–;Diaph ctr 30uM=–
CCN(CC)c1nc(N)nc(NS(=O)(=O)c2ccc(Cl)cc2)n1	–	–	–	67	57	Diaph ctr 10uM=54;Diaph ctr 30uM=–
COc1ccc(C(=O)/C=C(\C)NCc2ccc3c(c2)OCO3)cc1	–	–	–	–	·
CC1CCN(C(=O)CSc2nc(N)c3c4c(sc3n2)CN(C)CC4)CC1	–	–	–	–	·
O=C1NN(c2ccccc2)C(=O)/C1=C/c1coc2ccccc2c1=O	–	–	–	–	·
O=C1C(c2ccccc2)=[N+]([O-])c2ccccc21	·	–	–	61.0	–
CCN(CC)c1ccc(/C=C2\CCC(/C=C(/C#N)C(=O)Nc3ccccc3F)=C2N2CCOCC2)cc1	·	–	–	70.0	–
COC(=O)/C(=N/Nc1ccc(C)cc1)N1CCCc2ccccc21	–	–	–	76.2	–
SMILES	PfM18AAP inh	Neddylation inh	HKDC1 inhibitor	PfG6PD inh	PfGluPho conf	others
Cn1nc(C(=O)Nc2nc(-c3ccc(F)cc3)cs2)ccc1=O	–	–	–	–	·
COc1ccc(-n2nc(C(=O)NCC(=O)NCCCN3CCOCC3)c3ccccc3c2=O)c(OC)c1	–	–	–	–	·
CN1C(=O)CSc2ccc(NC(=O)N3CCc4ccccc43)cc21	–	–	–	86.8	59.5	Diaph ctr 10uM=–;Diaph ctr 30uM=–
CC(C)CCN1C(N(C)C)=NC[C@@H]1C	·	–	–	–	·
CCCCN(C(=O)c1c(C)noc1C)c1c(N)n(CCC)c(=O)[nH]c1=O	·	–	–	–	·
O=C(Nc1nc2ccccc2n1CCN1CCOCC1)c1ccc(Cl)cc1	–	–	–	68	–
O=[N+]([O-])c1ccc(COP(=O)(O)OCc2ccc([N+](=O)[O-])cc2)cc1	·	–	–	–	·
O=C1CC(N2CCN(c3ccc(O)cc3)CC2)C(=O)N1Cc1cccs1 (stereo not given)	–	–	–	67	–
COc1ccc2c(c1)SCC(=O)N2C	–	–	–	–	·
NC(=S)NN=Cc1nccc2ccccc12	·	–	–	80	–
O=c1c2ccccc2sn1-c1ccc(Cl)cc1Cl	·	–	·	129	109	Diaph ctr 10uM=–;Diaph ctr 30uM=–
N/C(=N\OC(=O)c1ccc2c(c1)OCO2)c1ccncc1	–	–	–	–	·
NC(=S)N/N=C/c1ccc(-n2nncc2-c2ccc(Cl)cc2)cc1	–	–	–	73	–
CCOC(=O)c1c(C)[nH]c(C)c1C(=O)COC(=O)c1cccs1	·	–	–	59.6	–
O=S(=O)(Cc1ccccc1)N(O)c1ccccc1	–	–	–	86	84	Diaph ctr 10uM=74;Diaph ctr 30uM=53
O=C1CCc2cc(S(=O)(=O)Nc3ccccc3)ccc2N1	·	–	–	–	·
Cc1cccc(CNC(=O)c2ccc3c(c2)N(C)CCS3)c1	–	·	–	71	–
COc1ncnc2c1oc1nc(C)c3c(c12)CC(C)(C)OC3	–	–	–	–	·
Cc1nc2c(C#N)cnn2c2c1CCN(Cc1ccccc1)N2C	–	–	–	–	·
Cc1ccc(C(=O)Nc2cccc(S(=O)(=O)N3CCCCC3)c2)cc1[N+](=O)[O-]	·	–	–	–	·
CCOC(=O)C1CCN(c2cc3c(cc2NC(=O)c2ccccc2Cl)n(C)c(=O)n3C)CC1	–	·	–	–	·
CCOC(=O)c1sc(NC(=O)c2ccncc2)c(C#N)c1C	–	–	–	77.8	–
O=C(Nc1nc2ccccc2n1Cc1ccccc1)c1ccco1	–	–	–	80	–
Cc1ccc2nc(Cl)c(/C=N/Nc3ccc(C(=O)O)cc3)cc2c1	–	·	–	60	–
Oc1cc2c(c(Cl)c1O)CCNCC2c1ccccc1 (stereo not given)	·	–	–	–	·
SMILES	PfM18AAP inh	Neddylation inh	HKDC1 inhibitor	PfG6PD inh	PfGluPho conf	others
Cc1ccc(S(=O)(=O)NNc2ccccc2)cc1	–	–	–	65.0	46.9	Diaph ctr 10uM=–;Diaph ctr 30uM=–
COc1ccc(N2CC(O)=C(c3nc4ccccc4s3)C2=N)c(OC)c1	–	–	–	64	–
O=S(=O)(c1ccccc1)N(CC(F)(F)F)c1ccc(C(O)(C(F)(F)F)C(F)(F)F)cc1	·	–	·	·	·
COc1ccc(/C=C2\C(=O)NC(=O)c3ccccc32)cc1OC	·	·	–	69	–
CN(CC(=O)Nc1ccc(Cl)c(C(F)(F)F)c1)C(=O)c1ccc2c(c1)NC(=O)CS2	·	–	–	–	·
CC1=C(C(N)=O)C(c2ccccc2[N+](=O)[O-])n2ncnc2N1 (stereo not given)	–	–	–	65	–
COc1ccccc1N(CC(=O)NC1CCCC1)C(=O)CCC(=O)Nc1ccccn1	–	–	–	–	·
O=C(N=C1SC2CS(=O)(=O)CC2N1c1cc(Cl)ccc1Cl)C1CCCO1 (stereo not given)	–	–	–	–	·
